We go through eight compounds from ChEMBL document CHEMBL3351978, “Optimization of 1,2,4-Triazolopyridines as Inhibitors of Human 11β-Hydroxysteroid Dehydrogenase Type 1 (11β-HSD-1)” (ACS Med Chem Lett, 2014).

In brackets after ≈: the same amount, converted by molar mass. Activity calls are given as the source filed them. The calls are words filed in the database; no cut-off is given here.

In data set [1] the test system is HEK293-EBNA. In words: Inhibition of cynomolgus monkey recombinant 11beta-HSD-1 expressed in HEK293 EBNA cells using [3H]-cortisone and NADPH by scintillation proximity assay. It is filed as cell-based. Conditions: Macaca fascicularis.
A short description of data set [2]: Stability in […] monkey microsomes assessed as parent compound remaining after 30 mins. It is filed as ADME, Macaca fascicularis, Microsome. Conditions: read-out: Stability.
The nature of data set [3]: Stability in rat microsomes assessed as parent compound remaining after 30 mins. It is filed as ADME, Microsome. Conditions: read-out: Stability.
The nature of data set [4]: Solubility at pH 7.4. Conditions: buffer. Type of data set: physicochemical.
Data set [5] is described as follows: Stability in human microsomes assessed as parent compound remaining after 30 mins. It is filed as ADME, Microsome. Conditions: read-out: Stability.
Data set [6] is described as follows: Cmax in Balb/C mouse at 3.5 mg/kg, po. It is filed as ADME, organism-based. Also noted: dose 3.5 mg/kg, route oral. Conditions: in vivo. Put shortly:
(§1)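 Male Balb/C mice were given a single oral dose of 3.5 mpk in 0.5% methocel/0.1% Tween-80 in water.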

Data set [7] in a line: Tmax in Balb/C mouse at 3.5 mg/kg, po. It is filed as ADME, organism-based. Also noted: dose 3.5 mg/kg, route oral. Conditions: in vivo. Summed up: as §1
Data set [8] can be described thus: Stability in mouse microsomes assessed as parent compound remaining after 30 mins. Type of data set: ADME, Microsome. Conditions: read-out: Stability.
Data set [9] is described as follows: AUC (0 to 8 hrs) in Balb/C mouse at 3.5 mg/kg, po. Conditions: plasma. Type of data set: ADME, organism-based. The arrangement: time < 8 hr, dose 3.5 mg/kg, route oral. Summed up:
as §1

Regarding `Clc1ccc(C2(c3nnc4c(OC5CCOCC5)cccn34)CC2)cc1`, the inhibition entry in [1] was “Active”.

Regarding `Clc1ccc(C2(c3nnc4c(C5CCC5)cccn34)CC2)cc1`, the inhibition entry in [1] was “Active”.

For the compound `Clc1ccc(C2(c3nnc4c(OCC5CC5)cccn34)CC2)cc1`, in data set [1], the inhibition result is “Active”.

As for `CC(C)c1cccn2c(C3(c4ccc(Cl)cc4)CC3)nnc12`, in [1], the inhibition result was “Active”.

The solubility is the concentration that dissolves in the medium under given conditions. As usually defined, the Cmax is the maximum level reached in the sampled fluid or tissue. A word on the Tmax: it is the time from dosing to the highest level. As a reminder, the AUC(0-t) is the area under the concentration-time curve up to a stated or last time point. As for `Clc1ccc(C2(c3nnc4c(C5CC5)cccn34)CC2)cc1`, in [1], the inhibition entry is “Active”. Further, the remaining at 0.5 h in data set [2], in data set [3], in data set [5] and in [8] was 100% each time. Moreover, the solubility in [4] is 76 µg/mL (≈ 245 µM). In data set [6], this compound gave a Cmax of 2500 nM. Besides, the time to peak (Tmax) in data set [7] worked out at 1 h. In data set [9], this compound gave an area under the curve AUC(0-t) at 8 h of 5.6 µM·h.

On to `Cc1cccn2c(C3(c4ccc(Cl)cc4)CC3)nnc12`, for which the inhibition entry in [1] was “Active”.

With `Clc1ccc(C2(c3nnc4c(OC5CCC5)cccn34)CC2)cc1`, in data set [1], the inhibition result was “Active”.

In the case of `Clc1ccc(C2(c3nnc4c(OC5CCCCC5)cccn34)CC2)cc1`, the inhibition entry in data set [1] is “inactive”.
